Source: ChEMBL document CHEMBL5143713, “Multitarget, Selective Compound Design Yields Potent Inhibitors of a Kinetoplastid Pteridine Reductase 1” (J Med Chem, 2022)
pEC50, pIC50: −log10 of the molar value.

Tests used:
[1] = target: T1, Pteridine reductase, putative (Trypanosoma brucei, UniProt Q581W1); assay: Inhibition of recombinant Trypanosoma brucei PTR1 expressed in Escherichia coli BL21 (DE3) cells using H2B as substrate in presence of cytochrome c and NADPH by envision multilabel reader
T1 sequence (Q581W1 whole entry): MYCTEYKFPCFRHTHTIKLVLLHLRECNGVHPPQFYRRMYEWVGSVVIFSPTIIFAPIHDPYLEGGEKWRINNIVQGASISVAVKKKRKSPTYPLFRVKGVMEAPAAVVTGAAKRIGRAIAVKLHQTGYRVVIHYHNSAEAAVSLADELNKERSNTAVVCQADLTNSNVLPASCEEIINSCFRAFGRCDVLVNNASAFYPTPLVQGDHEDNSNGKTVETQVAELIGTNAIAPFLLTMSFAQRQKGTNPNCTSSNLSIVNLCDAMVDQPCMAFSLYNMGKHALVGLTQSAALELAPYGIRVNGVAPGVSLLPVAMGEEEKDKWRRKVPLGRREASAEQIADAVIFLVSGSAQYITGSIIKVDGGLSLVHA

Pteridine reductase 1 = target: T2, Pteridine reductase 1 (Leishmania major, UniProt Q01782); assay: Inhibition of recombinant Leishmania major PTR1 expressed in Escherichia coli BL21 (DE3) cells using H2B as substrate in presence of cytochrome c and NADPH by envision multilabel reader
T2 sequence (Q01782 whole entry): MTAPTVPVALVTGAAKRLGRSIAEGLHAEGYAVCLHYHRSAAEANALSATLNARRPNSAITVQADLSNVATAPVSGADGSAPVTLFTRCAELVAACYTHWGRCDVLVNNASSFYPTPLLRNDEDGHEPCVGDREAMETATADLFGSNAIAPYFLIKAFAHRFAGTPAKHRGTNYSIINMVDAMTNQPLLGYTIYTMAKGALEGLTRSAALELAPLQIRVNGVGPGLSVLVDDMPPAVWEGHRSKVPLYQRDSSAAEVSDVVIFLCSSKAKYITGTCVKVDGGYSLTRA

[2] = target: Bifunctional dihydrofolate reductase-thymidylate synthase (Trypanosoma brucei brucei, UniProt Q27783); assay: Inhibition of recombinant Trypanosoma brucei DHFR-TS expressed in Escherichia coli BL21 (DE3) cells using dihydrofolate as substrate in presence of NADPH by spectrophotometric analysis
[3] = target: Bifunctional dihydrofolate reductase-thymidylate synthase (Leishmania major, UniProt P07382); assay: Inhibition of recombinant Leishmania major DHFR-TS expressed in Escherichia coli BL21 (DE3) cells using dihydrofolate as substrate in presence of NADPH by spectrophotometric analysis
Dihydrofolate reductase = target: T3, Dihydrofolate reductase (Homo sapiens, UniProt P00374); assay: Inhibition of recombinant human DHFR expressed in Escherichia coli BL21 (DE3) cells using dihydrofolate as substrate in presence of NADPH by spectrophotometric analysis; assay type: toxicity
T3 sequence (P00374 whole entry): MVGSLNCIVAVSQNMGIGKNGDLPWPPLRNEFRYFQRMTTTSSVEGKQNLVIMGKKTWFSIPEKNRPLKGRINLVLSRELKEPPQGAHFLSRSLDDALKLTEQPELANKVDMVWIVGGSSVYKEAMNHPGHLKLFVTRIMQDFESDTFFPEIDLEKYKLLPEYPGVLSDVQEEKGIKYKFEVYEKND

[4] = tested on: human DHFR versus Trypanosoma brucei PTR1; assay: Selectivity index, ratio of IC50 for human DHFR to IC50 for Trypanosoma brucei PTR1; assay type: toxicity; details: read-out: Ratio IC50
[5] = tested on: human DHFR versus Leishmania major PTR1; assay: Selectivity index, ratio of IC50 for human DHFR to IC50 for Leishmania major PTR1; assay type: toxicity; details: read-out: Ratio IC50
[6] = tested on: human DHFR versus Trypanosoma brucei DHFR; assay: Selectivity index, ratio of IC50 for human DHFR to IC50 for Trypanosoma brucei DHFR; assay type: toxicity; details: read-out: Ratio IC50
[7] = tested on: human DHFR versus Leishmania major DHFR; assay: Selectivity index, ratio of IC50 for human DHFR to IC50 for Leishmania major DHFR; assay type: toxicity; details: read-out: Ratio IC50
786-0 = assay: Mitochondrial toxicity in human 786-0 cells at 10 uM incubated with compound for 6 hrs followed by incubation with MitoTracker Red chloromethyl-X-rosamine dye for 45 mins by imaging analysis relative to control; assay type: cell-based; details: 786-0, 6 h
Outline: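 Tested at 10 μM. 786-O cells kept in RPMI-1640 with 2 mM glutamine, 10% FCS, streptomycin 100 μg/mL and penicillin G 100 U/mL. Mitochondrial toxicity read as MitoTracker Red (chloromethyl-X-rosamine) uptake by high-content imaging.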

A549 = assay: Cytotoxicity against human A549 cells at 10 uM measured after 48 hrs by Celltiter-Glo assay relative to control; assay type: toxicity, cell-based; details: a549, 48 h
Outline: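 Tested at 10 μM. A549 cells grown in DMEM with 10% FCS, streptomycin 100 μg/mL and penicillin G 100 U/mL. Viability read as cellular ATP by CellTiter-Glo luminescence.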

Macrophage = assay: (§1) Cytotoxicity against human THP-1 derived macrophages by colorimetric MTT assay; assay type: toxicity, cell-based; details: macrophage
Outline: (§2)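 CC50 from at least three independent MTT colorimetric cytotoxicity runs on THP-1-derived macrophages. Selectivity index is CC50 (or lower CC50 interval estimate) divided by antiparasitic EC50.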

CYP3A4 = CYP3A4 (Homo sapiens, UniProt P08684); assay: Inhibition of CYP3A4 (unknown origin) expressed in baculovirus-infected insect cells at 10 uM using CYP/Luciferin as substrate incubated for 30 mins in presence of NADPH by luminescence based analysis relative to control; assay type: ADME; details: probe CYP/Luciferin
Outline: (§3)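 Tested at 10 μM using microsomal preparations of each CYP isoform from baculovirus-infected insect cells on a luminescent P450-Glo platform. The enzyme acts on its substrate to give light, and a fall in luminescence indicates inhibition.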

[8] = tested on: Trypanosoma brucei brucei; assay: Antitrypanosomal activity against bloodstream form of Trypanosoma brucei brucei Lister 427 assessed as parasite growth inhibition at 10 uM incubated for 72 hrs by resazurin dye based analysis relative to control; assay type: functional
[9] = tested on: Trypanosoma brucei brucei; assay: Antitrypanosomal activity against bloodstream form of Trypanosoma brucei brucei Lister 427 assessed as parasite growth inhibition incubated for 72 hrs by resazurin dye based analysis; assay type: functional, organism-based; details: Lister 427, 72 h
[10] = as §1; assay type: toxicity, cell-based, Macrophage; details: THP-1 derived macrophages; outline: as §2
CYP1A2 = target: T4, CYP1A2 (Homo sapiens, UniProt P05177); assay: Inhibition of CYP1A2 (unknown origin) expressed in baculovirus-infected insect cells at 10 uM using CYP/Luciferin as substrate incubated for 30 mins in presence of NADPH by luminescence based analysis relative to control; assay type: ADME; details: probe CYP/Luciferin; outline: as §3
T4 sequence (P05177 whole entry): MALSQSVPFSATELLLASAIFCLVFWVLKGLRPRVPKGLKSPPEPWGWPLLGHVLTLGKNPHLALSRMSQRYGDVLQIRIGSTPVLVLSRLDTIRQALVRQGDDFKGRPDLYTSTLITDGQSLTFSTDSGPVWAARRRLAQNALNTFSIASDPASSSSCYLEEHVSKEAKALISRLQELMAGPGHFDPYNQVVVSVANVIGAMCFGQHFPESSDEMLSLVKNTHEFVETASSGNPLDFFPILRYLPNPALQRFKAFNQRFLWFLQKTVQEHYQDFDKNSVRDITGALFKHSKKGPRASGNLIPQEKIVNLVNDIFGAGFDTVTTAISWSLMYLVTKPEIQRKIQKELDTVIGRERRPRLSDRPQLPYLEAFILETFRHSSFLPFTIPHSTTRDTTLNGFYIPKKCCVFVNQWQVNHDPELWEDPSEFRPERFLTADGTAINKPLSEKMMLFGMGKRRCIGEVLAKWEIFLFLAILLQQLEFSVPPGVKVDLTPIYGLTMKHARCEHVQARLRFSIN

[11] = target: Voltage-gated inwardly rectifying potassium channel KCNH2 (Homo sapiens, UniProt Q12809); assay: Inhibition of hERG potassium channel at 10 uM by fluorescence polarization assay relative to control; assay type: toxicity
Outline: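 Tested at 10 μM. Fluorescence polarization readout using a hERG-containing membrane fraction and a red fluorescent high-affinity hERG tracer. Displacement of the tracer by the compound is measured.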

CYP3A4, sequence (P08684 whole entry, canonical isoform): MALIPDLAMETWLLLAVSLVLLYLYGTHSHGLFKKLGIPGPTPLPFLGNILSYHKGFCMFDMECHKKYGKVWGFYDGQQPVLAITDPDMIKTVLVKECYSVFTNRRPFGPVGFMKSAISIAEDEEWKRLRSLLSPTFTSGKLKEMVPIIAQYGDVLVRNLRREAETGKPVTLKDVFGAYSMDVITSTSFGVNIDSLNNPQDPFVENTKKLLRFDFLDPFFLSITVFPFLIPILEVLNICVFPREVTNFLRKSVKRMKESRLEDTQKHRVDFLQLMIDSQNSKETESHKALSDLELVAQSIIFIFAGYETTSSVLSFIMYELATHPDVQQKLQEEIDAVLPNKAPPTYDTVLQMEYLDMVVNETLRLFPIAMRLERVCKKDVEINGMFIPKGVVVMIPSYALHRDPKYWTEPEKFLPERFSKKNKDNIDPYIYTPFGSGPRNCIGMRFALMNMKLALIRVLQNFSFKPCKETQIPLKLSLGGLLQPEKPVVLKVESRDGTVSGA
Bifunctional dihydrofolate reductase-thymidylate synthase (Trypanosoma brucei brucei, UniProt Q27783), sequence (Q27783 whole entry): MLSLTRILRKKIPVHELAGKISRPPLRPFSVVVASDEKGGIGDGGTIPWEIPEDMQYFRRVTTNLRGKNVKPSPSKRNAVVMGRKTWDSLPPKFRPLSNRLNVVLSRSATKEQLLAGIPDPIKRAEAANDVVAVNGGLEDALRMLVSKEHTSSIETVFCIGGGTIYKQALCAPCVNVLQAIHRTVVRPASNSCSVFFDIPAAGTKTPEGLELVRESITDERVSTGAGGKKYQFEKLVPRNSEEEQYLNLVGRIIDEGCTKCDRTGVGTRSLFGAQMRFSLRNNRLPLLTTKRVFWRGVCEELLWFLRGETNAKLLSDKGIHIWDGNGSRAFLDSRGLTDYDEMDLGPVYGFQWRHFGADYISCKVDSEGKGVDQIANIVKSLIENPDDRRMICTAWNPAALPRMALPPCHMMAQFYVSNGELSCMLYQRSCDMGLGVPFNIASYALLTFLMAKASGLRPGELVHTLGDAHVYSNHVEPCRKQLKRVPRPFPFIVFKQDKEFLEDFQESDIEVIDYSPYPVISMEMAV
Bifunctional dihydrofolate reductase-thymidylate synthase (Leishmania major, UniProt P07382), sequence (P07382 whole entry): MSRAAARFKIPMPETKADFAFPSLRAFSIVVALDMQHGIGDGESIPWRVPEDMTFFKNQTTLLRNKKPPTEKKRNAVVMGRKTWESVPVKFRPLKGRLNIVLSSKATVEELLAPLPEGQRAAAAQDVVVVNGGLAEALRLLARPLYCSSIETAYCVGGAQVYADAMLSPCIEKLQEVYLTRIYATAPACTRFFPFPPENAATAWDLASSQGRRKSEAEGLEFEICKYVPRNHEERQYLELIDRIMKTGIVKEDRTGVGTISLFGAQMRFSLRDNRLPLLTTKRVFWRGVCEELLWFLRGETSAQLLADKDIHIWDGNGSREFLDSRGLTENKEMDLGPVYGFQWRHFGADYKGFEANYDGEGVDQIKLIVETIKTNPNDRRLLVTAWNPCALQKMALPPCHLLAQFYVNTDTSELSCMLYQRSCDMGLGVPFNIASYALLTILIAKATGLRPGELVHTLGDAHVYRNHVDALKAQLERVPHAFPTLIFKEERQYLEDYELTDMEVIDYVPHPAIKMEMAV
Voltage-gated inwardly rectifying potassium channel KCNH2, sequence (Q12809 whole entry): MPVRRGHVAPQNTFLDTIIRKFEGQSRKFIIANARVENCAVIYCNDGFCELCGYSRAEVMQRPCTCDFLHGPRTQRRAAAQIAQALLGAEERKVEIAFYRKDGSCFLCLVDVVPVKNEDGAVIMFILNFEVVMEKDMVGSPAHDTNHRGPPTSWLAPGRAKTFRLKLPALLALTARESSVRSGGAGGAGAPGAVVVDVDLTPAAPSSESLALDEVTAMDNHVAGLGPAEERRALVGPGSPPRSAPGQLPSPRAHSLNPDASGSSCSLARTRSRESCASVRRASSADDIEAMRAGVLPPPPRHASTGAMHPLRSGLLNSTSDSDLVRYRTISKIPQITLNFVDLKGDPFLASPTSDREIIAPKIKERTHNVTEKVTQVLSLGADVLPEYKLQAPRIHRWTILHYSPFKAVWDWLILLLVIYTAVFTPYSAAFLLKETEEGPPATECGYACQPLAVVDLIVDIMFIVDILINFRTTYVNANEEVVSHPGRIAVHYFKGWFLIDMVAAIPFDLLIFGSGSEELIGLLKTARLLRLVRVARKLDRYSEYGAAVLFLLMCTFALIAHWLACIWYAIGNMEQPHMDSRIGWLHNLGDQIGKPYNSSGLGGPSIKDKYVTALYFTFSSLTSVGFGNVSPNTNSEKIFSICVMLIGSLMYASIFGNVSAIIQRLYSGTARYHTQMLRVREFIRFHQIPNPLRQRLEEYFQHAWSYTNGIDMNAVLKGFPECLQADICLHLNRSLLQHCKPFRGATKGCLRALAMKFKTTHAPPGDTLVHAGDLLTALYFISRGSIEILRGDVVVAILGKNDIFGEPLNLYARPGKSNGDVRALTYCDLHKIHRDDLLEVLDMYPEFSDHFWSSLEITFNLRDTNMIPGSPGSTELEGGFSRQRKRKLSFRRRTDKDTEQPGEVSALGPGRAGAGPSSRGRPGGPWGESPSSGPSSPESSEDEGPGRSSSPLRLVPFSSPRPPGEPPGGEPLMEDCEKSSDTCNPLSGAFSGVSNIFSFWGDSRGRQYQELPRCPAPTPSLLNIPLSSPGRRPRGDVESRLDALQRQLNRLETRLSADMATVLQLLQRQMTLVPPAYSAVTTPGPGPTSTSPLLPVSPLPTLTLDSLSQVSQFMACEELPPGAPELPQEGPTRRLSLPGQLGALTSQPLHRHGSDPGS

| Structure (SMILES) | pIC50 [1] | pIC50 (Pteridine reductase 1) | pIC50 [2] | pIC50 [3] | pIC50 (Dihydrofolate reductase) | selectivity ratio [4] | selectivity ratio [5] | selectivity ratio [6] | selectivity ratio [7] | Activity (786-0) [%] | Activity (A549) [%] | CC50 (Macrophage) [µM] | inhibition at 0.5 h, 10 µM (CYP3A4) [%] | inhibition at 10 µM [8] [%] | pEC50 [9] | CC50 [10] [µM] | inhibition at 0.5 h, 10 µM (CYP1A2) [%] | inhibition (INH) [11] [%] |
| --- | --- | --- | --- | --- | --- | --- | --- | --- | --- | --- | --- | --- | --- | --- | --- | --- | --- | --- |
| Nc1nc(N)c2nc(CNc3cccc4ccccc34)cnc2n1 | 8.00 | 8.00 | 6.35 | 5.82 | 5.36 | 440 | 440 | 10 | 3 | 0 | 0 | – | – | – | – | – | – | – |
| N=C(N)c1ccc(OCCCCCOc2ccc(C(=N)N)cc2)cc1 [PENTAMIDINE] | – | – | – | – | – | – | – | – | – | – | – | 10 | – | – | – | – | – | – |
| COc1ccc(Oc2ccc(CNCc3cnc4nc(N)nc(N)c4n3)cc2)cc1 | 6.28 | 6.59 | – | – | – | 192 | 385 | 1 | 1 | 0 | – | – | 33 | – | – | – | – | – |
| Nc1nc(N)c2nc(CNc3ccc(C(=O)NCCc4ccccc4)cc3)cnc2n1 | > 10.00 | 7.52 | 6.01 | 6.14 | 4.39 | > 403000 | 1340 | 41 | 56 | 13 | 100 | – | – | – | – | – | – | – |
| Nc1nc(N)c2nc(CNc3ccc(C(=O)c4ccccc4)cc3)cnc2n1 | 9.00 | 7.52 | 6.00 | 5.49 | 5.22 | 6020 | 201 | 6 | 2 | 10 | – | – | 17 | – | – | – | – | – |
| COc1ccc(Oc2ccc(CN(Cc3ccccc3)Cc3cnc4nc(N)nc(N)c4n3)cc2)cc1 | 6.62 | 6.82 | – | – | – | – | – | – | – | 0 | – | – | – | 100 | 5.34 | 12.5 | – | – |
| COc1ccc(Oc2ccc(CN(C)Cc3cnc4nc(N)nc(N)c4n3)cc2)cc1 | 6.82 | 6.35 | – | – | – | – | – | – | – | 1 | 15 | – | – | 100 | 5.89 | 12.5 | 9 | – |
| COC(=O)C1CCN(C(=O)c2ccc(N(Cc3ccccc3)Cc3cnc4nc(N)nc(N)c4n3)cc2)CC1 | > 10.00 | 7.70 | 5.92 | 6.04 | 4.14 | > 730000 | 3650 | 61 | 80 | 0 | 100 | – | – | – | – | – | – | 45 |
| NC(=O)C1CCCN1C(=O)Cc1ccc(N(CCCO)Cc2cnc3nc(N)nc(N)c3n2)cc1 (stereo not given) | 8.40 | 6.77 | 6.23 | 6.05 | – | – | – | – | – | – | – | – | 0 | 23 | – | – | – | – |
| CCN(Cc1cnc2nc(N)nc(N)c2n1)c1ccc(C(=O)c2ccccc2)cc1 | > 10.00 | 7.30 | 6.47 | 6.64 | – | – | – | – | – | 0 | 0 | – | – | 78 | 6.18 | 25 | – | – |
| NC(=O)C1CCN(C(=O)Cc2ccc(N(CCCO)Cc3cnc4nc(N)nc(N)c4n3)cc2)CC1 | 8.00 | 6.77 | 4.74 | 5.94 | – | – | – | – | – | 0 | – | – | – | 30 | – | – | – | – |
| CCCOC(=O)C1CCN(C(=O)c2ccc(N(C)Cc3cnc4nc(N)nc(N)c4n3)cc2)CC1 | 7.52 | 6.39 | 5.52 | 6.82 | 5.05 | 300 | 22 | 3 | 59 | 0 | 0 | – | – | – | – | – | – | – |
